Results published in paper PMC11134322 (RSC Advances, 2024).

What was measured:
Format in all cases: cell-based
[1] = test system: LPS-induced IL-6 release in RAW264.7 cells; experiment: Inhibition of LPS-induced IL-6 production, ELISA; conditions: Mus musculus, RAW264.7, 24 h, read-out: IC50 IL-6
Summary of the method: (§1)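 Log-phase RAW264.7 cells, 4 × 10^5 cells per mL, were grown 24 h before dosing. They received test compound or indomethacin for 30 min, then LPS (0.5 mg L−1) for a further 24 h. IL-6 or TNF-α in the culture medium was measured by commercial ELISA, reading absorbance at 450 nm against a standard curve. IC50 came from dose–response experiments.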

[2] = test system: LPS-induced NO release in RAW264.7 cells; experiment: Inhibition of LPS-induced NO release, Griess reagent test; conditions: Mus musculus, RAW264.7, 24 h, read-out: IC50 NO
Summary of the method: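 Log-phase RAW264.7 cells were seeded at 4 × 10^5 cells per mL in 96-well plates and grown 24 h. They were pretreated with test compound or indomethacin for 30 min, then stimulated with LPS (0.5 mg L−1) for 24 h more. NO in the supernatant was measured by Griess method and quantified against an NaNO2 standard curve. IC50 came from dose–response experiments.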

RAW264.7 cells = experiment: Cytotoxicity, CCK-8 assay; conditions: RAW264.7 cells, 24, 48 and 72 h; DEX 27.964 μM, 13b 12.326 μM, 13d 23.684 μM
[3] = test system: LPS-induced TNF-α release in RAW264.7 cells; experiment: Inhibition of LPS-induced TNF-α production, ELISA; conditions: Mus musculus, RAW264.7, 24 h, read-out: IC50 TNF-α
Summary of the method: as §1

In the case of `C[C@@H]1C[C@H]2[C@@H]3CCC4=CC(=O)C=C[C@]4(C)[C@@]3(F)[C@@H](O)C[C@]2(C)[C@@]1(O)C(=O)CO` [DEX, dexamethasone], the IC50 [1] is reported as 0.247 ± 0.073 µM, the IC50 [2] is reported as 21.2 ± 0.517 µM and the “cytotoxicity: cell activity / proliferation versus control (in words)” value (RAW264.7 cells) is reported as “no discernible change in cell activity”. It also gave an IC50 [3] of 27.8 ± 0.643 µM.
